B1: Osa-1-4 twister ribozyme (parent)
chain: CCGCCUAACACUGCCAAUGCCGGUCCCAAGCCCGGAUAAAAGUGGAGGGGGCGG

Variants of: B1
Assay: self-cleavage, relative activity (ratio to wild type); higher = more cleavage; co-transcriptional
Summary of the method: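 For each read, cleavage status was taken from whether upstream sequence was present. The reads came from an Oryza sativa twister ribozyme of 54 nucleotides, whose DNA template was synthesised with 97 % wild-type base and 1 % of each other base at the 48 positions downstream of the cleavage site. The template was transcribed in vitro at 37 °C for 2 h with co-transcriptional self-cleavage, and the RNA was reverse-transcribed using a template-switching oligonucleotide, PCR-amplified and deep-sequenced. Relative activity is the fraction cleaved normalised to wild type.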

| Variant | self-cleavage |
| --- | --- |
| CCGCCUAACACUGCCAAUGCCGGUCCCAAGCCCGGAUAAAAGUGGAGGCGGCAG [G49C G53A] | 0.06 |
| CCGCCUAACACUGCCAAUGCCGGUCCCAAGCCCGGAUAAAAGUGGAGGGACCGG [G50A G51C] | 0.12 |
| CCGCCUAACACUGCCAAUGCCGGUCCCAAGCCCGGAUAAAAGUGGAGGGAACGG [G50A G51A] | 0.5 |
| CCGCCUAACACUGCCAAUGCCGGUCCCAAGCCCGGAUAAAAGUGGAGGGAUCGG [G50A G51U] | 0.16 |
| CCGCCUAACACUGCCAAUGCCGGUCCCAAGCCCGGAUAAAAGAGGAGGCGGCGG [G49C U43A] | 0.08 |
| CCGCCUAACACUGCCAAUGCCGGUCCCAAGCCCGGAUAAAAGGGGAGGCGGCGG [G49C U43G] | 0.04 |
| CCGCCUAACACUGCCAAUGCCGGUCCCAAGCCCGGAUAAAAGCGGAGGCGGCGG [G49C U43C] | 0.1 |
| CCGCCUAACACUGCCAAUGCCGGUCCCAAGCCCGGAAAAAAGUGGAGGGAGCGG [G50A U37A] | 0.38 |
| CCGCCUAACACUGCCAAUGCCGGUCCCAAGCCCGGACAAAAGUGGAGGGAGCGG [G50A U37C] | 0.84 |
| CCGCCUAACACUGCCAAUGCCGGUCCCAAGCCCGGAGAAAAGUGGAGGGAGCGG [G50A U37G] | 0.74 |
| CCGCCUAACACUGCCAAUGCCGGUCCCAAGCCCGGAUAAAAGUGGAGGCAGCGG [G49C G50A] | 0.2 |
| CCGCCUAACACUGCCAAUGCCGGUCCCAAGCCCGGAUAAAAGUGGAGGCCGCGG [G49C G50C] | 0.17 |
| CCGCCUAACACUGCCAAUGCCGGUCCCAAGCCCGGAUAAAAGUGGAGGCUGCGG [G49C G50U] | 0.14 |
| CCGCCUAACACUGCCAAUGCCGGUCCCAAGCCCGGAUAAAAGUGGAGGUGGCGC [G49U G54C] | 0.06 |
| CCGCCUAACACUGCCAAUGCCGGUCCCAAGCCCGGAUAAAAGUGGAGGUGGCGU [G49U G54U] | 0.26 |
| CCGCCUAACACUGCCAAUGCCGGUCCCAAGCCCGGAUAAAAGUGGAGGUGGCGA [G49U G54A] | 0.1 |
| CCGCCUAACACUGCCAAUGCCGGUCCCAAGCCCGGAUAAAAGUGGAGGUGGCUG [G49U G53U] | 0.07 |
| CCGCCUAACACUGCCAAUGCCGGUCCCAAGCCCGGAUAAAAGUGGAGGUGGCCG [G49U G53C] | 0.04 |
| CCGCCUAACACUGCCAAUGCCGGUCCCAAGCCCGGAUAAAAGUGGAGGUGGCAG [G49U G53A] | 0.07 |
| CCGCCUAACACUGCCAAUGCCGGUCCCAAGCCCGGAAAAAAGUGGAGGUGGCGG [G49U U37A] | 0.12 |
| CCGCCUAACACUGCCAAUGCCGGUCCCAAGCCCGGAGAAAAGUGGAGGUGGCGG [G49U U37G] | 0.3 |
| CCGCCUAACACUGCCAAUGCCGGUCCCAAGCCCGGACAAAAGUGGAGGUGGCGG [G49U U37C] | 0.18 |
| CCGCCUAACACUGCCAACGCCGGUCCCAAGCCCGGAUAAAAGUGGAGGGAGCGG [G50A U18C] | 0.45 |
| CCGCCUAACACUGCCAAAGCCGGUCCCAAGCCCGGAUAAAAGUGGAGGGAGCGG [G50A U18A] | 0.61 |
| CCGCCUAACACUGCCAAGGCCGGUCCCAAGCCCGGAUAAAAGUGGAGGGAGCGG [G50A U18G] | 0.79 |

| Variant | self-cleavage |
| --- | --- |
| CCGCCUAACACUGCCAAUGCCGGACCCAAGCCCGGAUAAAAGUGGAGGGAGCGG [G50A U24A] | 0.6 |
| CCGCCUAACACUGCCAAUGCCGGCCCCAAGCCCGGAUAAAAGUGGAGGGAGCGG [G50A U24C] | 0.64 |
| CCGCCUAACACUGCCAAUGCCGGGCCCAAGCCCGGAUAAAAGUGGAGGGAGCGG [G50A U24G] | 0.02 |
| CCGCCUAACACUGCCAAUGCCGGUCCCAAGCCCGGAUAAAAGUGGAGGGAGCAG [G50A G53A] | 0.94 |
| CCGCCUAACACUGCCAAUGCCGGUCCCAAGCCCGGAUAAAAGUGGAGGGAGCCG [G50A G53C] | 0.32 |
| CCGCCUAACACUGCCAAUGCCGGUCCCAAGCCCGGAUAAAAGUGGAGGGAGCUG [G50A G53U] | 0.9 |
| CCGCCUAACACUGCCAAUGCCGGUCCCAAGCCCGGAUAAAAGUGGAGGGAGCGC [G50A G54C] | 0.99 |
| CCGCCUAACACUGCCAAUGCCGGUCCCAAGCCCGGAUAAAAGUGGAGGGAGCGA [G50A G54A] | 0.97 |
| CCGCCUAACACUGCCAAUGCCGGUCCCAAGCCCGGAUAAAAGUGGAGGGAGCGU [G50A G54U] | 0.96 |
| CCGCCUAACACUGCCAAUGCCGGUCCCAAGCCCGGAUAAAAGUGGAGGCGCCGG [G49C G51C] | 0.04 |
| CCGCCUAACACUGCCAAUGCCGGUCCCAAGCCCGGAUAAAAGUGGAGGCGUCGG [G49C G51U] | 0.08 |
| CCGCCUAACACUGCCAAUGCCGGUCCCAAGCCCGGAUAAAAGUGGAGGCGACGG [G49C G51A] | 0.12 |
| CCGCCUAACACUGCCAAUGCCGGUCCCAAGCCCGGAUAAAAGUGGAGGUCGCGG [G49U G50C] | 0.31 |
| CCGCCUAACACUGCCAAUGCCGGUCCCAAGCCCGGAUAAAAGUGGAGGUUGCGG [G49U G50U] | 0.21 |
| CCGCCUAACACUGCCAAUGCCGGUCCCAAGCCCGGAUAAAAGUGGAGGUAGCGG [G49U G50A] | 0.5 |
| CCGCCUAACACUGCCAAUGCCGGACCCAAGCCCGGAUAAAAGUGGAGGUGGCGG [G49U U24A] | 0.04 |
| CCGCCUAACACUGCCAAUGCCGGCCCCAAGCCCGGAUAAAAGUGGAGGUGGCGG [G49U U24C] | 0.04 |
| CCGCCUAACACUGCCAAUGCCGGGCCCAAGCCCGGAUAAAAGUGGAGGUGGCGG [G49U U24G] | 0.02 |
| CCGCCUAACACCGCCAAUGCCGGUCCCAAGCCCGGAUAAAAGUGGAGGUGGCGG [G49U U12C] | 0.04 |
| CCGCCUAACACAGCCAAUGCCGGUCCCAAGCCCGGAUAAAAGUGGAGGUGGCGG [G49U U12A] | 0.09 |
| CCGCCUAACACGGCCAAUGCCGGUCCCAAGCCCGGAUAAAAGUGGAGGUGGCGG [G49U U12G] | 0.07 |
| CCGCCUAACACUGCCAAUGCCGGUCCCAAGCCCGGAUAAAAGUGGAGGGCGCCG [G50C G53C] | 0.06 |
| CCGCCUAACACUGCCAAUGCCGGUCCCAAGCCCGGAUAAAAGUGGAGGGCGCUG [G50C G53U] | 0.11 |
| CCGCCUAACACUGCCAAUGCCGGUCCCAAGCCCGGAUAAAAGUGGAGGGCGCAG [G50C G53A] | 0.11 |
